From ChEMBL document CHEMBL3244012, “Guanylhydrazones with potential antileukemic activity. 2. Synthesis and structure-activity relationships of analogues of 4,4'-diacetyl-N,N'-diphenylurea bis(guanylhydrazone)” (J Med Chem, 1978) come the findings set out here.

For one data set, the system named is TA3. The experiment in a line: Cytotoxicity against mouse TA3 cells assessed as growth inhibition after 3 days. It is filed as functional. Particulars: TA3, 72 h, read-out: ID50 (the source's name). Put shortly:
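Mouse mammary adenocarcinoma TA-3 cells grown in stationary tubes in RPMI 1640 with 10% horse serum; 50 000 cells inoculated with compound in medium, incubated upright 3 days. Growth read by protein assay; control growth six- to tenfold. Five tubes per concentration; inhibitory compounds retested at least twice. ID50 = 50% inhibitory concentration, between-test variation within ±10%.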

For a further data set, the system named is L1210. The experiment in a line: Antitumor activity against mouse L1210 cells allografted in DBA/2J mouse assessed as survival at 30 mg/kg, ip dosed once daily on days 1 to 3 (reference value: 8.2 +/- 1.1 days). The class given is functional. Particulars: route intraperitoneal.
Data set [1] addresses T1, DNA polymerase alpha catalytic subunit (Mus musculus) (UniProt P33609).
T1 sequence (whole entry): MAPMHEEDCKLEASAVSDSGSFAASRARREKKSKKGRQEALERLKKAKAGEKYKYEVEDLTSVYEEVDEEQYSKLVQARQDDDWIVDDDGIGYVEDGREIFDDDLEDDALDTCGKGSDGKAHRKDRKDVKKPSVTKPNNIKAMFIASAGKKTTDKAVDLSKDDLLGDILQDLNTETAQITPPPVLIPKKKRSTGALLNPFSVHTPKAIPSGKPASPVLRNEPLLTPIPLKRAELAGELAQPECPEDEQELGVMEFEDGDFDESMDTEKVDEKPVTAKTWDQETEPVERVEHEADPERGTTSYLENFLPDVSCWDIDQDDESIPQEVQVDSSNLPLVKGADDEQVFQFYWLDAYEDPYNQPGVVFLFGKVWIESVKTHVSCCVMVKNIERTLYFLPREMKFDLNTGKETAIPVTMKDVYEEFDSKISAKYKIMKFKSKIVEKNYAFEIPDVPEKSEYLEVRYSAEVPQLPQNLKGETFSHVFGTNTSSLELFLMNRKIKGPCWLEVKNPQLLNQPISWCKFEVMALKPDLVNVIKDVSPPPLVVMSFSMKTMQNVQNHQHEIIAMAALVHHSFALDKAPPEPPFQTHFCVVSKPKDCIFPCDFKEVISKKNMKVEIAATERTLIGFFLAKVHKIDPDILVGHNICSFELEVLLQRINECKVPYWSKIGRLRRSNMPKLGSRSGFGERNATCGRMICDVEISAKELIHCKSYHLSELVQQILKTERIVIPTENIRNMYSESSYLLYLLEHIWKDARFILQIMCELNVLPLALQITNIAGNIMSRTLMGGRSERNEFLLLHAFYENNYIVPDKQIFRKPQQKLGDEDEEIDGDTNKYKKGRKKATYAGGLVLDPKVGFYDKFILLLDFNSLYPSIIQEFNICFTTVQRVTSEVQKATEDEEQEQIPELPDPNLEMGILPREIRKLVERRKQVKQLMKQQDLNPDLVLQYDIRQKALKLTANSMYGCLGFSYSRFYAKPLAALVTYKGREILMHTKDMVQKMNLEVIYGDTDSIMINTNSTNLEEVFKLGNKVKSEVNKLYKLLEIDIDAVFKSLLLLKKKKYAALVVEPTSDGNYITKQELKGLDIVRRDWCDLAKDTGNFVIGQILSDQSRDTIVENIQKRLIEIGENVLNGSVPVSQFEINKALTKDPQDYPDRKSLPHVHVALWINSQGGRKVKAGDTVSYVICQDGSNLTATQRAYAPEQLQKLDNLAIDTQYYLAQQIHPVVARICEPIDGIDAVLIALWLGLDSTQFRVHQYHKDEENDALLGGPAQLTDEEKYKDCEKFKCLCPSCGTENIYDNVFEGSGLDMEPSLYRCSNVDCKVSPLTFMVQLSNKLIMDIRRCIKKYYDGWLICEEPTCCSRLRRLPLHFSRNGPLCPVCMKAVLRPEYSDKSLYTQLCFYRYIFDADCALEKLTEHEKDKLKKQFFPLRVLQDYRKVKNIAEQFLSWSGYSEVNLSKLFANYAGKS
The experiment in a line: Inhibition of DNA polymerase alpha isolated from mouse L1210 cells assessed as reduction in DNA synthesis by cell-free system based assay. Summed up: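 DNA polymerase α taken as a crude extract of mouse L1210 leukemia cells, assayed in a Bollum-type cell-free DNA synthesis system. Compounds added at different concentrations to the assay mixture before enzyme; initial reaction velocity measured.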

Data set [2] can be described thus: Solubility in aqueous solvents. It is filed as physicochemical. The settings on record: buffer.

For `Br.Br.C/C(=N\NC(=N)N)c1ccc(NC(=O)N(C)c2ccc(/C(C)=N/NC(=N)N)cc2)cc1`, the IC50 in the data set with TA3 was determined as 180 µM. Also, the Survival in the data set with L1210 amounted to 14.3 days. Also, in data set [1], the inhibitory concentration stood at 80 µM.

Turning to `C/C(=N/NC(N)=S)c1ccc(NC(=O)Nc2ccc(/C(C)=N/NC(N)=S)cc2)cc1`, in data set [2], the solubility result is given as “Insoluble”.

In the case of `Br.Br.C/C(=N\NC(=N)N)c1ccc(CNC(=O)NCc2ccc(/C(C)=N/NC(=N)N)cc2)cc1`, the IC50 with TA3 was 90 µM. Besides, the Survival in the data set on L1210 amounted to 10.7 days.

Regarding `C/C(=N/NC(=N)N[N+](=O)[O-])c1ccc(NC(=O)Nc2ccc(/C(C)=N\NC(=N)N[N+](=O)[O-])cc2)cc1`, the solubility result in data set [2] is “Insoluble”.

In the case of `C/C(=N\NC(=N)N)c1ccc(NC(=O)Nc2ccc(/C(C)=N/NC(=N)N)cc2)cc1`, the IC50 with TA3 was 6 µM. Also, the inhibitory concentration in data set [1] turned out to be 60 µM.

Regarding `Br.Br.C/C(=N/NC(=N)N)c1ccc(CNC(=O)N(Cc2ccc(/C(C)=N/NC(=N)N)cc2)N=O)cc1`, the IC50 in the data set on TA3 is greater than 100 µM. The Survival in the data set with L1210 came out at 10.5 days. The inhibitory concentration in data set [1] was 230 µM.

For `C/C(=N\NC(=N)N)c1ccc(NC(=O)Oc2ccc(/C(C)=N/NC(=N)N)cc2)cc1`, in the data set on TA3, the IC50 was determined as 180 µM. For the same molecule, in data set [1], the inhibitory concentration was found to be 170 µM.

With `C/C(=N\O)c1ccc(NC(=O)Nc2ccc(/C(C)=N/O)cc2)cc1`, the solubility result in data set [2] is listed as “Insoluble”.

On to `C/C(=N\NC(=N)N)c1ccc(N(C)C(=O)N(C)c2ccc(/C(C)=N/NC(=N)N)cc2)cc1`, for which the IC50 in the data set with TA3 was 100 µM. Further, the Survival with L1210 came out at 1.7 days. The inhibitory concentration in data set [1] stood at 310 µM.

For `C/C(=N\NC(=N)N)c1ccc(NC(=O)Nc2ccc(/C(C)=N/NC(=N)N)cn2)nc1`, in the data set on TA3, the IC50 turned out to be 7 µM. The Survival in the data set with L1210 amounted to 11 days. For the same molecule, the inhibitory concentration in data set [1] stood at 160 µM.

As for `C/C(=N\NC(=N)N)c1ccc(NC(=O)Nc2ccc(/C(C)=N/NC(=N)N)cn2)cc1`, the IC50 in the data set with TA3 came to 7 µM. Further, the Survival in the data set with L1210 was 11.3 days.

In the case of `Br.Br.C/C(=N/NC(=N)N)c1ccc(NC(=O)NCc2ccc(/C(C)=N/NC(=N)N)cc2)cc1`, in the data set with TA3, the IC50 was found to be 20 µM. Besides, the Survival in the data set with L1210 was 23 days. Moreover, the inhibitory concentration in data set [1] was 110 µM.
